WT yeast gro inh = growth inhibition of WT yeast, mitochondrial fusion screen | mitochondrial fusion phenotypic screen, WT strain | inhibition, % at 10 µM | 190,000 tested, 2.1% active; in the data active = inhibition above about 58%; tested in S. cerevisiae
GRIN3A LBD mod = NR3A (human) ligand-binding domain modulation | Tm shift relative to glycine control, % at 25 µM | AID 1259313 | 340,000 tested, 2.5% active | NR3A LBD differential scanning fluorimetry, Tm shift; 0% = protein alone, 100% = glycine-bound protein;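 active = melting temperature shift of at least 10% of the positive control shift, at one fixed dose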
EBV gp42 block = blocks Epstein-Barr virus glycoprotein 42 binding. 220,000 tested, 0.42% active. Fluorescence polarization binding assay, mP read-out. Q1HVG2. inhibition, % (tested at 21.74 µM); in the data active = inhibition above about 50%
Target sequence (Q1HVG2 whole entry, looked up): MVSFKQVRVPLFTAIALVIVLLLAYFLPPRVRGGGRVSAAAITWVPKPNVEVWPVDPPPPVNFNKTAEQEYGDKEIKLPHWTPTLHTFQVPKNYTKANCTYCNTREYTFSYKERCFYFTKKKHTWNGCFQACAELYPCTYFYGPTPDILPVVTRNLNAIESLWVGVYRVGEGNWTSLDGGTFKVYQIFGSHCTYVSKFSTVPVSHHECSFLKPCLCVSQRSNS
MPTP inh = inhibitors of mitochondrial permeability transition pore. isolated mouse mitochondria, Ca2+ swelling absorbance, 30 min. inhibition, % at 10 µM. 360,000 tested, 1.4% active. AID 602449;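 active = inhibition of 50% or more, scaled per plate between neutral and stimulator controls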
TbMetRS inhib = blocks T. brucei methionyl-tRNA synthetase activity; purified T. brucei MetRS, ATP depletion, Kinase-Glo luminescence; inhibition, % at 11.9 µM; 360,000 tested, 0.4% active; AID 624268;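 active = inhibition above a per-plate cutoff of the control wells' mean inhibition plus 3 SD, cut at about 5.5% in these data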
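System: purified T. brucei MetRS enzyme / Detection: Kinase-Glo luciferase luminescence reporting remaining unconsumed ATP / Medium: HEPES buffer with MgCl2, KCl, DTT, spermine, BSA, pyrophosphatase / Replication: singlicate, one well per compound / Evaluation: percent inhibition relative to median high and low control wells / Schedule: 2 h aminoacylation at 25 °C after 15 min preincubation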
CHOP inhibitor = blocks CHOP induction under ER stress. inhibition, % at 10 µM. 220,000 tested, 3.8% active. CHO-K1 CHOP-promoter luciferase, tunicamycin-induced, 15-18 h;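 active = compounds that reduced the stress-induced luciferase reporter signal by more than about 70% of percent inhibition, limit read from the data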
Hits are given with their value; - = inactive; . = no result shown. Shown are actives, neighbours in structure and some others; about 6.4% of the full set was active somewhere.

SMILES | WT yeast gro inh | GRIN3A LBD mod | EBV gp42 block | MPTP inh | TbMetRS inhib | CHOP inhibitor
CC(=O)N1CCN(c2ccc(NCc3ccc(-c4ccc(Br)cc4)o3)cc2)CC1 | . | - | . | - | - | .
COc1ccc(NC(=O)CSc2nnc(NC(=O)c3ccc(S(=O)(=O)N4CCOCC4)cc3)s2)cc1 | - | 31.1 | - | - | - | -
O=S(=O)(NCCc1ccccc1)c1cccc2nsnc12 | - | - | - | - | - | -
Cc1cc(NC(=O)CSc2nc(-c3ccco3)cc(C(F)(F)F)n2)no1 | - | - | - | - | - | .
Cc1nc(N2CCN(c3ccccc3)CC2)c2c3c(sc2n1)CCC3 | 74.2 | . | . | . | . | .
CCC1=NN2C(=N)/C(=C\c3cccn3-c3c(C)cccc3C)C(=O)N=C2S1 | - | - | - | - | - | -
CCCc1nc(SCC(=O)c2ccccc2)c2c(=O)n(C)c(=O)n(C)c2n1 | - | - | - | - | - | 73.7
Cc1nc(SCC(=O)c2cc3ccccc3oc2=O)c(C#N)c(-c2ccccc2)c1C(=O)Nc1ccccc1 | - | - | - | - | - | 94.7
CCCCOc1ccc(S(=O)(=O)N2CCCCCC2)cc1 | - | - | - | - | - | 91.0
COc1cc(OC)c2ccc(=O)oc2c1C(CCN1CCCC(C)C1)c1ccc(N(C)C)cc1 (configuration not stated) | . | - | - | - | - | -
CC(C)(C)c1ccc(C(=O)Nc2nnc(Cc3c[nH]c4ccccc34)s2)cc1 | - | 26 | - | - | - | 75
O=C(N/N=C/c1ccsc1)c1cc(-c2cccs2)nc2ccccc12 | - | 11.5 | - | - | - | -
COc1cc(NC(=O)c2ccc(OC)c([N+](=O)[O-])c2)ccc1NC(=O)c1ccco1 | . | 17.0 | - | - | - | -
Nc1ccc2c(c1)C(=NO)c1cc([N+](=O)[O-])ccc1-2 | . | 28 | . | - | - | .
Cc1nc(SCc2cccc(F)c2)[nH]c(=O)c1C#N | - | 13 | - | - | - | -
COc1ccc2[nH]c3c(=O)n(Cc4ccc(C(=O)N5CCCCCC5)cc4)c(=S)[nH]c3c2c1 | - | - | - | - | - | -
O=C(/C=N/O)Nc1ccc2sc3ccccc3c2c1 | . | 34 | - | - | - | -
Cc1ccc(S(=O)(=O)NC(=O)c2cc(C)n(CC(c3ccccc3)N(C)C)c2C)cc1 (configuration not stated) | - | - | - | - | - | -
CC(C)(C)[C@@H]1C=C(C(=O)O)O[C@H](OCc2ccc(CO)cc2)C1 | - | - | - | - | - | -
COC(=O)c1sccc1NC(=O)c1ccc(Br)o1 | - | - | - | - | - | 88
Cc1cc(-c2nnc(SCC(=O)Nc3nc(-c4ccccc4)cs3)o2)no1 | . | - | - | - | - | -
CC(C)c1ccccc1NC(=S)NC1CCCCC1 | 71 | - | - | - | - | -
COc1ccc(C2=NN(CN3C(=O)C(=O)c4ccccc43)C(c3ccc(Br)cc3)C2)cc1 (configuration not stated) | - | - | - | - | - | -
O=C(Nc1ccc2ccccc2c1)c1cccc2ccccc12 | . | - | . | - | - | .
COc1ccc(C(=O)N2c3cc4c(cc3C(C)=CC2(C)C)OCO4)cc1 | 59.9 | - | - | - | - | -
SMILES | WT yeast gro inh | GRIN3A LBD mod | EBV gp42 block | MPTP inh | TbMetRS inhib | CHOP inhibitor
CC12CCC(C(N)=O)(c3nc4ccccc4nc31)C2(C)C (configuration not stated) | - | - | - | - | - | -
Cc1cccn2c(CNCCc3ccccn3)c(C(=O)N3CCOCC3)nc12 | . | - | . | - | - | .
CCC(=O)Nc1ccc(/C(C)=N\NC(=O)c2ccc(C)s2)cc1 | - | 22 | - | - | - | -
Cc1cccc2nc(CSc3ccc(Cl)cc3)cn12 | 73 | - | - | - | - | -
COc1ccc(CNc2nc3c(c(=O)n(Cc4ccc(Br)cc4)c(=O)n3C)n2C)cc1 | - | - | - | - | - | 72.9
Cc1cc(-c2cccc([N+](=O)[O-])c2)nc2ccc3ccccc3c12 | - | 27 | - | - | - | -
CCOC(=O)c1c(C)nc2sccn12 | - | - | - | - | - | -
Cc1ccccc1NCCC(=O)Nc1ccc(Cl)cc1 | . | 14 | . | - | - | .
Cc1cc(NC(=O)CSc2nc(Cc3ccccc3)c(C)[nH]2)no1 | . | - | . | - | - | .
